According to article PMC4902112 (Biochemistry, 2009):

How the values were obtained:
[1] = target: T1, human tear lipocalin (TL) (Homo sapiens, UniProt P31025, W35Y); assay: fluorescence enhancement and blue shift on binding; conditions: TL 4 μM, DAUDA 2 μM, 10 mM sodium phosphate, pH 7.3; fluorescent probe
[2] = target: T1, human tear lipocalin (TL); assay: DAUDA fluorescence displacement; type: binding
[3] = target: human tear lipocalin (TL) (Homo sapiens, UniProt P31025, I75W/W35Y); assay: Trp fluorescence titration, one-site fit; type: binding
In short: (§1)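 Recombinant human TL single-Trp mutants: native Trp replaced by Tyr, one site changed to Trp. Expressed in E. coli BL21(DE3); purified by gel filtration and DEAE chromatography. About 14 μM protein in 10 mM sodium phosphate, pH 7.3, at room temperature, titrated with palmitic acid or its spin-labeled analogue. 2 min equilibration per addition. Excitation 295 nm, emission read at λmax. One-site fit gave apparent Kd and stoichiometry.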

[4] = target: human tear lipocalin (TL) (Homo sapiens, UniProt P31025, M40W/W35Y); assay: Trp fluorescence titration, one-site fit; type: binding
In short: as §1

[5] = target: human tear lipocalin (TL) (Homo sapiens, UniProt P31025, W35Y/Y115W); assay: Trp fluorescence titration, one-site fit; type: binding
In short: as §1

[6] = target: human tear lipocalin (TL) (Homo sapiens, UniProt P31025, C119W/W35Y); assay: Trp fluorescence titration, one-site fit; type: binding
In short: as §1

[7] = target: human tear lipocalin (TL) (Homo sapiens, UniProt P31025, L67W/W35Y); assay: Trp fluorescence titration, one-site fit; type: binding
In short: as §1

[8] = target: human tear lipocalin (TL) (Homo sapiens, UniProt P31025, T55W/W35Y); assay: Trp fluorescence titration, one-site fit; type: binding
In short: as §1

[9] = target: human tear lipocalin (TL) (Homo sapiens, UniProt P31025, L86W/W35Y); assay: Trp fluorescence titration, one-site fit; type: binding
In short: as §1

[10] = target: human tear lipocalin (TL) (Homo sapiens, UniProt P31025, I106W/W35Y); assay: Trp fluorescence titration, one-site fit; type: binding
In short: as §1

[11] = target: human tear lipocalin (TL) (Homo sapiens, UniProt P31025, G121W/W35Y); assay: Trp fluorescence titration, one-site fit; type: binding
In short: as §1

[12] = target: human tear lipocalin (TL) (Homo sapiens, UniProt P31025, L123W/W35Y); assay: Trp fluorescence titration, one-site fit; type: binding
In short: as §1

T1 sequence (P31025 19-176 W35Y): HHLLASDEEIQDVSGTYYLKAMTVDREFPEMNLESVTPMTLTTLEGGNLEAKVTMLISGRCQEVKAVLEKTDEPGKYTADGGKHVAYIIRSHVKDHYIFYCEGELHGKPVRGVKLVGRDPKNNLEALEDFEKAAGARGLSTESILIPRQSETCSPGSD
Chain of human tear lipocalin (TL) (Homo sapiens, UniProt P31025, G121W/W35Y) (P31025 19-176 W35Y/G121W): as the sequence (P31025 19-176 W35Y) above, with G103W counted along it
Chain of human tear lipocalin (TL) (Homo sapiens, UniProt P31025, I106W/W35Y) (P31025 19-176 W35Y/I106W): as the sequence (P31025 19-176 W35Y) above, with I88W counted along it
Chain of human tear lipocalin (TL) (Homo sapiens, UniProt P31025, L123W/W35Y) (P31025 19-176 W35Y/L123W): as the sequence (P31025 19-176 W35Y) above, with L105W counted along it
Chain of human tear lipocalin (TL) (Homo sapiens, UniProt P31025, M40W/W35Y) (P31025 19-176 W35Y/M40W): as the sequence (P31025 19-176 W35Y) above, with M22W counted along it
Chain of human tear lipocalin (TL) (Homo sapiens, UniProt P31025, I75W/W35Y) (P31025 19-176 W35Y/I75W): as the sequence (P31025 19-176 W35Y) above, with I57W counted along it
Chain of human tear lipocalin (TL) (Homo sapiens, UniProt P31025, L67W/W35Y) (P31025 19-176 W35Y/L67W): as the sequence (P31025 19-176 W35Y) above, with L49W counted along it
Chain of human tear lipocalin (TL) (Homo sapiens, UniProt P31025, T55W/W35Y) (P31025 19-176 W35Y/T55W): as the sequence (P31025 19-176 W35Y) above, with T37W counted along it
Chain of human tear lipocalin (TL) (Homo sapiens, UniProt P31025, W35Y/Y115W) (P31025 19-176 W35Y/Y115W): as the sequence (P31025 19-176 W35Y) above, with Y97W counted along it
Chain of human tear lipocalin (TL) (Homo sapiens, UniProt P31025, L86W/W35Y) (P31025 19-176 W35Y/L86W): as the sequence (P31025 19-176 W35Y) above, with L68W counted along it
Chain of human tear lipocalin (TL) (Homo sapiens, UniProt P31025, C119W/W35Y) (P31025 19-176 W35Y/C119W): as the sequence (P31025 19-176 W35Y) above, with C101W counted along it

| IC50 [2] | Kd [3] | Kd [4] | Kd [5] | Kd [6] | Kd [7] | Kd [8] | Kd [9] | Kd [10] | Kd [11] | Kd [12] | SMILES | fluorescence enhancement and blue shift on binding [1] |
| --- | --- | --- | --- | --- | --- | --- | --- | --- | --- | --- | --- | --- |
|  |  |  |  |  |  |  |  |  |  |  | CN(C)c1cccc2c(S(=O)(=O)NCCCCCCCCCCC(=O)O)cccc12 [DAUDA, 11-((5-dimethylaminonaphthalene-1-sulfonyl)amino)undecanoic acid] | DAUDA increases significantly and exhibits a blue shift ... when bound to TL |
| 12600 nM |  |  |  |  |  |  |  |  |  |  | CCCCCCCCCCCC(=O)O [LA] |  |
| 2300 nM | 500 ± 100 nM | 900 ± 200 nM | 400 ± 100 nM | 2800 ± 500 nM | 2300 ± 200 nM | 5800 ± 600 nM | 300 ± 100 nM | 500 ± 200 nM | 300 ± 100 nM | 500 ± 100 nM | CCCCCCCCCCCCCCCC(=O)O [PA] |  |
